Calls of active or inactive are those of the source. No cut-off for these calls is given here.

For series [1], the target named is T1, Delta-type opioid receptor (Homo sapiens, UniProt P41143). The series is described as follows: Displacement of [3H]DPDPE from recombinant human delta-opioid receptor expressed in HEK293 cell membranes at 1 X 10^-5 M after 60 mins by liquid scintillation counting method relative to control. A digest of the protocol: (§1)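 Single-concentration radioligand displacement in membranes from CHO (κ, μ) or HEK293 (δ) cells expressing human receptors. Radioligands were [3H]-U69,593, [3H]-DAMGO and [3H]-DPDPE, incubated in Tris-HCl at 25 °C for 60 min, filtered and counted by scintillation. Read-out was percent inhibition of specific binding; assays were done in duplicate.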
T1 sequence (P41143 whole entry): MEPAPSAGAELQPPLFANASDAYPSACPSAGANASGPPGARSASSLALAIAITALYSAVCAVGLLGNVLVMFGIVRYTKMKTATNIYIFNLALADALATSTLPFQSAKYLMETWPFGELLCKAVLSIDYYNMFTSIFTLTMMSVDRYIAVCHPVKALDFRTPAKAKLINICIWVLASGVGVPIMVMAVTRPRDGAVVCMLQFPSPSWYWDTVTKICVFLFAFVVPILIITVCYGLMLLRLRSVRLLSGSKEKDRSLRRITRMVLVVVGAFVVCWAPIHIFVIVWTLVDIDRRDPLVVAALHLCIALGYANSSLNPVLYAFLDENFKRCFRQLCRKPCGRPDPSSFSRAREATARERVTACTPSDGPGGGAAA

The target in series [2] is T1, Delta-type opioid receptor. The series can be described thus: Displacement of [3H]DPDPE from recombinant human delta-opioid receptor expressed in HEK293 cell membranes after 60 mins by liquid scintillation counting method.
The species named for series [3] is Homo sapiens. The series is described as follows: Selectivity ratio of IC50 for antagonist activity at recombinant human mu-opioid receptor expressed in CHO cell membranes assessed as inhibition of DAMGO-induced [35S]GTPgammaS binding to IC50 for antagonist activity at recombinant human kappa-opioid receptor expressed in CHO cell membranes assessed as inhibition of U69593-induced [35S]GTPgammaS binding. A digest of the protocol: (§2)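 Membranes from CHO cells (κ, μ) or HEK293 cells (δ) expressing human opioid receptors. Assay buffer was 20 mM HEPES pH 7.4, 5 mM MgCl2, 100 mM NaCl, 1 mM EDTA, 1 mM DTT with GDP. GTP-γ-35S was 0.5 nM final. Agonist at ~80% max stimulation: U69,593 300 nM (κ), DAMGO (μ), DPDPE 30 nM (δ). Read by WGA SPA, 11-point curves, four-parameter fit; mean ± SEM of ≥3 experiments.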
(GTPγS is a poorly hydrolysed GTP analogue; its binding reports G protein activation.)

Series [4] deals with T2, Kappa-type opioid receptor (Homo sapiens, UniProt P41145). The series can be described thus: Displacement of [3H]U69593 from recombinant human kappa-opioid receptor expressed in CHO cell membranes at 1 X 10^-6 M after 60 mins by liquid scintillation counting method relative to control. The method in brief:
as §1
On the technique in general: Displacement assays read how much labelled ligand stays bound in the presence of the test substance.

Series [5] has as its system Mus musculus. The series is described as follows: Anxiolytic activity in ICR mouse assessed as increase in time spent on open arms at 30 mg/kg, ip administered 30 mins prior to test measured for 5 mins by elevated plus maze test. In kind it is functional, organism-based. The method in brief: (§3)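 Male ICR mice (18–22 g), 10 per group, adapted ≥1 h. Dosed i.p. with saline vehicle 30 min pretest. Maze elevated 50 cm; each mouse started on the central platform facing an open arm. Entries and time in open and closed arms were video-tracked over 5 min, expressed as OE/(CE+OE) and OT/(OT+CT); mean ± SEM.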

Series [6] addresses T3, Mu-type opioid receptor (Homo sapiens, UniProt P35372). The series is described as follows: Displacement of [3H]DAMGO from recombinant human mu-opioid receptor expressed in CHO cell membranes after 60 mins by liquid scintillation counting method.
Series [7] deals with T2, Kappa-type opioid receptor. The series is described as follows: Displacement of [3H]U69593 from recombinant human kappa-opioid receptor expressed in CHO cell membranes at 1 X 10^-5 M after 60 mins by liquid scintillation counting method relative to control. The method in brief:
as §1

For series [8], the target named is T2, Kappa-type opioid receptor. The series is described as follows: Antagonist activity at recombinant human kappa-opioid receptor expressed in CHO cell membranes assessed as inhibition of U69593-induced [35S]GTPgammaS binding after 4 hrs by microbeta scintillation counting method. The format is functional. The method in brief:
as §2

Series [9] deals with Mus musculus. The series can be described thus: Antidepressant-like activity in ICR mouse assessed as decrease in immobility time at 30 mg/kg, ip administered 30 mins prior to test measured for last 4 mins of 6 mins observation by forced swim test. The format is functional, organism-based. The method in brief:
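Male ICR mice (20–25 g), 10 per group, adapted ≥15 min before testing. Dosed i.p. with saline vehicle 30 min pretest. Each mouse was placed in a cylinder 10 cm wide with water 6 cm deep at 25 °C for 6 min. Immobility was scored over the last 4 min; mean ± SEM.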

In series [10] the target is T3, Mu-type opioid receptor. The series can be described thus: Displacement of [3H]DAMGO from recombinant human mu-opioid receptor expressed in CHO cell membranes at 1 X 10^-5 M after 60 mins by liquid scintillation counting method relative to control. The method in brief:
as §1

Series [11] is filed under the species Homo sapiens. The series can be described thus: Selectivity ratio of IC50 for antagonist activity at recombinant human delta-opioid receptor expressed in HEK293 cell membranes assessed as inhibition of DPDPE-induced [35S]GTPgammaS binding to IC50 for antagonist activity at recombinant human kappa-opioid receptor expressed in CHO cell membranes assessed as inhibition of U69593-induced [35S]GTPgammaS binding. A digest of the protocol: as §2

For series [12], the species on record is Homo sapiens. The series can be described thus: Selectivity ratio of Ki for displacement of [3H]DPDPE from recombinant human delta-opioid receptor expressed in HEK293 cell membranes to Ki for displacement of [3H]U69593 from recombinant human kappa-opioid receptor expressed in CHO cell membranes.
Series [13] addresses T1, Delta-type opioid receptor. The series can be described thus: Displacement of [3H]DPDPE from recombinant human delta-opioid receptor expressed in HEK293 cell membranes at 1 X 10^-6 M after 60 mins by liquid scintillation counting method relative to control. A digest of the protocol:
as §1

Series [14] concerns the target T1, Delta-type opioid receptor. The series can be described thus: Antagonist activity at recombinant human delta-opioid receptor expressed in HEK293 cell membranes assessed as inhibition of DPDPE-induced [35S]GTPgammaS binding after 2 hrs by microbeta scintillation counting method. In kind it is functional. The method in brief:
as §2

Series [15] addresses T3, Mu-type opioid receptor. The series is described as follows: Antagonist activity at recombinant human mu-opioid receptor expressed in CHO cell membranes assessed as inhibition of DAMGO-induced [35S]GTPgammaS binding after 4 hrs by microbeta scintillation counting method. In kind it is functional. The method in brief: as §2
Series [16] addresses T2, Kappa-type opioid receptor. The series is described as follows: Displacement of [3H]U69593 from recombinant human kappa-opioid receptor expressed in CHO cell membranes after 60 mins by liquid scintillation counting method.
In series [17] the test system is Mus musculus. The series is described as follows: Anxiolytic activity in ICR mouse assessed as increase in number of open arm entries at 30 mg/kg, ip administered 30 mins prior to test measured for 5 mins by elevated plus maze test. The format is functional, organism-based. A digest of the protocol:
as §3

The target of series [18] is T3, Mu-type opioid receptor. The series can be described thus: Displacement of [3H]DAMGO from recombinant human mu-opioid receptor expressed in CHO cell membranes at 1 X 10^-6 M after 60 mins by liquid scintillation counting method relative to control. The method in brief: as §1
For series [19], the species on record is Homo sapiens. The series can be described thus: Selectivity ratio of Ki for displacement of [3H]DAMGO from recombinant human mu-opioid receptor expressed in CHO cell membranes to Ki for displacement of [3H]U69593 from recombinant human kappa-opioid receptor expressed in CHO cell membranes.
The nature of series [20]: Tmax in rat at 1 or 10 mg/kg, iv or po by LC-MS/MS analysis. The format is ADME, organism-based. The note with it: in vivo.
Series [21] in a line: Half life in rat at 1 or 10 mg/kg, iv or po by LC-MS/MS analysis. In kind it is ADME, organism-based. The note with it: in vivo.
Series [22] can be described thus: Oral bioavailability in rat at 10 mg/kg by LC-MS/MS analysis. The note with it: in vivo. In kind it is ADME, organism-based.

T3 sequence (P35372 whole entry): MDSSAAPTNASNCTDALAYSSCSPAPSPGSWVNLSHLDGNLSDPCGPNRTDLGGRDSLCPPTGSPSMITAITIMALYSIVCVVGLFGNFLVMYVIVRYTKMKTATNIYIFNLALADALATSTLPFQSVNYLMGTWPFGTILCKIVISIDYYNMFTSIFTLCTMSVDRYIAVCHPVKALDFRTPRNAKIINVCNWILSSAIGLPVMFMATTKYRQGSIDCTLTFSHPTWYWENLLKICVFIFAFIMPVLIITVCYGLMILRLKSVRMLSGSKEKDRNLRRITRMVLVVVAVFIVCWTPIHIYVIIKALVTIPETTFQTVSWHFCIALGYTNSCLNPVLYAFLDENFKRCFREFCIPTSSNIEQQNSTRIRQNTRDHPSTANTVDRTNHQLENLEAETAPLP
T2 sequence (P41145 whole entry): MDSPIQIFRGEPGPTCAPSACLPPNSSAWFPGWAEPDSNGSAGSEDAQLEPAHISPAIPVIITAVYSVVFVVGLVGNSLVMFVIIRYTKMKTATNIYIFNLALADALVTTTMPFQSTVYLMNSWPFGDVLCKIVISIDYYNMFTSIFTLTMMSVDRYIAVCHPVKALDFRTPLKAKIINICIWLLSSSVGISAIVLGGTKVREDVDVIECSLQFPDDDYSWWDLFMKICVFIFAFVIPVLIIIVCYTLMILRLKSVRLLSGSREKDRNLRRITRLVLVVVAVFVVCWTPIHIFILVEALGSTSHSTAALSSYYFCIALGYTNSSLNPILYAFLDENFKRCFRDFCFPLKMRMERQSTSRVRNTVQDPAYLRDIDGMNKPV

As usually defined, the inhibition is the percentage by which the read-out fell short of the control. As usually defined, the Ki is a measure of affinity in units of concentration, obtained from inhibition or displacement. One may read the IC50 as the point on the concentration scale where inhibition reaches its midpoint. On to `Cc1cc(C)cc(C2CCCN2Cc2ccc(Oc3ccc(C(N)=O)cc3F)c(Cl)c2)c1` (configuration not stated), for which the inhibition in series [1] amounted to 92.4%; in [4], 98.5%; in [7], 100%; at Mu-type opioid receptor [10] it was 94.2%; in series [13], 54.1%; at Mu-type opioid receptor [18], 51.4%. Further, the Ki in [2] was found to be 191 nM; at Mu-type opioid receptor [6] it was 220 nM; in series [16], 15.7 nM. Also, the Ratio IC50 in the series listed under Homo sapiens [3] was 15.5; in the series filed under Homo sapiens [11], 1.7. Moreover, the result with Mus musculus [5], with Mus musculus [9] and in the series with Mus musculus [17] was Active. Besides, the IC50 was 9.32 nM in series [8], 15.8 nM in series [14] and 144 nM at Mu-type opioid receptor [15]. The results for the Ratio Ki in the series listed under Homo sapiens [12] and in the series listed under Homo sapiens [19] were 12.2 and 14, respectively.

`Cc1cc(C)cc(C2CCCN2Cc2ccc(Oc3ccc(C(N)=O)cc3)c(F)c2)c1` (configuration not stated): the inhibition in series [1] is 97.1%; in series [4], 98.8%; in series [7], 100%; on Mu-type opioid receptor [10], 95.3%; in series [13], 45.5%; on Mu-type opioid receptor [18], 71%. The figures for the Ki (in series [2]; at Mu-type opioid receptor [6]; in series [16]) were 267 nM, 62.8 nM and 29.4 nM, respectively. For the same compound, the outcome in the series on Mus musculus [9] was Active. Moreover, the results for the Ratio Ki in the series listed under Homo sapiens [12] and in the series filed under Homo sapiens [19] were 9 and 2.13, respectively.

Turning to `Cc1cc(C)cc(C2CCCN2Cc2ccc(Oc3ccc(C(N)=O)cc3F)cc2)c1` (racemic), the inhibition in series [1] was found to be 87.2%; in series [4], 97%; in [7] it was 100%; on Mu-type opioid receptor [10], 93.6%; in [13] it was 45.5%; at Mu-type opioid receptor [18] it was 56.1%. The results for the Ki (in series [2]; on Mu-type opioid receptor [6]; in series [16]) were 91.5 nM, 90.9 nM and 11.9 nM, respectively. For the same compound, the Ratio IC50 in the series listed under Homo sapiens [3] was 3.4; in the series filed under Homo sapiens [11] it was 14.3. Moreover, the result with Mus musculus [5], with Mus musculus [9] and with Mus musculus [17] was Active. For the same compound, the IC50 in [8] was 6.68 nM; in series [14], 95.5 nM; on Mu-type opioid receptor [15] it was 22.6 nM. Besides, the Ratio Ki in the series listed under Homo sapiens [12] and in the series listed under Homo sapiens [19] was 7.6 throughout.

With `Cc1cccc(C2CCCN2Cc2ccc(Oc3ccc(C(N)=O)c4ccccc34)cc2)c1` (configuration not stated), the inhibition in series [1] is 0%; in series [4] it was 39.9%; in [7], 86.9%; at Mu-type opioid receptor [10] it was 16.3%; in series [13], 0%; at Mu-type opioid receptor [18] it was 0%. Moreover, the Ki in series [2] was over 10000 nM; at Mu-type opioid receptor [6], over 10000 nM; in [16] it was 1740 nM. Besides, the outcome in the series on Mus musculus [5], in the series on Mus musculus [9] and in the series with Mus musculus [17] was Active. Besides, the Ratio Ki in the series listed under Homo sapiens [12] and in the series listed under Homo sapiens [19] was over 5.8 throughout.

In general, Tmax refers to the time at which the peak concentration occurs. Usually half-life stands for how long it takes for the measured level to halve. Read a low half-life as rapid decline. By bioavailability is commonly meant dose-corrected exposure relative to a reference, in per cent. Read a low bioavailability as little systemic uptake. Turning to `Cc1cc(C)cc([C@@H]2CCCN2Cc2ccc(Oc3ccc(C(N)=O)cc3F)cc2)c1` [ATICAPRANT], the Tmax in series [20] was in the range of 1 to 2 h. The same compound registered a half-life in series [21] of 2 to 4 h. Moreover, the bioavailability in [22] worked out at 25%.
